Calls of active or inactive are those of the source. The rule behind the calls is not given here.
Tests used:
[1] = Inhibition of N-terminal his-tagged bacterial VIM2 (27 to 266 residues) expressed in Escherichia coli BL21(DE3) pLyS cells; set-up: species or system Bacteria
[2] = Inhibition of bacterial VIM2 (27 to 266 residues) expressed in Escherichia coli Transetta (DE3) cells using FC-5 as substrate by fluorescence assay; set-up: species or system Bacteria
[3] = Inhibition of bacterial NDM1 (1 to 270 residues) expressed in Escherichia coli Transetta (DE3) cells using FC-5 as substrate by fluorescence assay; set-up: species or system Bacteria
[4] = Inhibition of N-terminal his-tagged bacterial NDM1 expressed in Escherichia coli BL21(DE3) pLyS cells; set-up: species or system Bacteria
Bacteria [5] = experiment: Reversible inhibition of bacterial VIM2 (27 to 266 residues) expressed in Escherichia coli Transetta (DE3) cells at 7.5 uM using FC-5 as substrate up to 500 secs by jump dilution assay
Method in brief: (§1)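 Jump-dilution reversibility test. VIM-2 at 100-fold its activity-assay concentration was preincubated with inhibitor for 30 min at room temperature, then rapidly diluted 100-fold, and enzyme activity was followed.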

[6] = biological target: Metallo-beta-lactamase (Escherichia coli) (UniProt Q5U7L7); experiment: Inhibition of Escherichia coli VIM2 expressed in Escherichia coli DH5alpha assessed as potentiation of meropenem induced antibacterial activity by measuring meropenem MIC at 100 uM after 16 to 20 hrs by CLSI broth microdilution method (reference value: 16 microg/ml)
Method in brief: (§2)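 MICs of meropenem against E. coli DH5α carrying a VIM-2-encoding plasmid, and against a control E. coli strain, with meropenem alone or combined with inhibitor at fixed 100, 200 or 500 µM. Fold change is the MIC shift relative to meropenem alone.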

Bacteria [7] = experiment: Reversible inhibition of bacterial VIM2 (27 to 266 residues) expressed in Escherichia coli Transetta (DE3) cells at 0.77 uM using FC-5 as substrate up to 500 secs by jump dilution assay; method in brief: as §1
[8] = biological target: Metallo-beta-lactamase (Escherichia coli) (UniProt Q5U7L7); experiment: Inhibition of Escherichia coli VIM2 expressed in Escherichia coli DH5alpha assessed as potentiation of meropenem induced antibacterial activity by measuring meropenem MIC at 200 uM after 16 to 20 hrs by CLSI broth microdilution method (reference value: 16 microg/ml); method in brief: as §2
HEK-293T = experiment: Cytotoxicity against HEK293T cells assessed as reduction in cell viability at 50 uM after 72 hrs by MTT assay relative to control; assay type: cell-based; conditions: human
Escherichia coli [9] = experiment: Growth inhibition of Escherichia coli DH5alpha expressing Escherichia coli VIM2 after 16 to 20 hrs by CLSI broth microdilution method; assay type: organism-based, DH5[alpha]; conditions: in vivo; method in brief: as §2
Danio rerio [10] = organism: Danio rerio; experiment: Toxicity in FLK-1 promoter EGFP transgenic zebrafish embryos assessed as limited mobility at 20 uM incubated for 4 to 96 hrs post fertilization by fluorescence microscopic analysis; assay type: organism-based; conditions: in vivo
Escherichia coli [11] = experiment: Growth inhibition of Escherichia coli DH5alpha after 16 to 20 hrs by CLSI broth microdilution method; assay type: organism-based, DH5[alpha]; conditions: in vivo; method in brief: as §2
[12] = biological target: Metallo-beta-lactamase (Escherichia coli) (UniProt Q5U7L7); experiment: Inhibition of Escherichia coli VIM2 expressed in Escherichia coli DH5alpha assessed as potentiation of meropenem induced antibacterial activity by measuring meropenem MIC at 500 uM after 16 to 20 hrs by CLSI broth microdilution method (reference value: 16 microg/ml); method in brief: as §2
[13] = biological target: Metallo-beta-lactamase (Escherichia coli) (UniProt Q5U7L7); experiment: Inhibition of Escherichia coli VIM2 expressed in Escherichia coli DH5alpha assessed as potentiation of meropenem induced antibacterial activity by measuring fold reduction of meropenem MIC after 16 to 20 hrs by CLSI broth microdilution method relative to control; method in brief: as §2
Danio rerio [14] = organism: Danio rerio; experiment: Toxicity in FLK-1 promoter EGFP transgenic zebrafish embryos assessed as effect on morphology at 20 uM incubated for 4 to 96 hrs post fertilization by fluorescence microscopic analysis; assay type: organism-based; conditions: in vivo
Escherichia coli [15] = experiment: Potentiation of meropenem induced antibacterial activity against Escherichia coli DH5alpha by measuring meropenem MIC at 100 uM after 16 to 20 hrs by CLSI broth microdilution method (reference value: <0.25 microg/ml); assay type: functional; conditions: DH5[alpha]; method in brief: as §2
Danio rerio [16] = organism: Danio rerio; experiment: Toxicity in FLK-1 promoter EGFP transgenic zebrafish embryos assessed as effect on angiogenesis at 20 uM incubated for 4 to 96 hrs post fertilization by fluorescence microscopic analysis; assay type: organism-based; conditions: in vivo
Escherichia coli [17] = experiment: Potentiation of meropenem induced antibacterial activity against Escherichia coli DH5alpha by measuring meropenem MIC at 500 uM after 16 to 20 hrs by CLSI broth microdilution method (reference value: <0.25 microg/ml); assay type: functional; conditions: DH5[alpha]; method in brief: as §2
Danio rerio [18] = organism: Danio rerio; experiment: Toxicity in FLK-1 promoter EGFP transgenic zebrafish embryos assessed as death at 20 uM incubated for 4 to 96 hrs post fertilization by fluorescence microscopic analysis; assay type: organism-based; conditions: in vivo
[19] = Inhibition of bacterial VIM2 (27 to 266 residues) expressed in Escherichia coli Transetta (DE3) cells using FC-5 as substrate in presence of 100 uM Zn2+ by fluorescence assay; set-up: species or system Bacteria
Method in brief: (§3)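 VIM-2 inhibition determined as dose-inhibition curves, with the assay run at added Zn(II) of 0, 1 or 100 µM.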

Escherichia coli [20] = experiment: Potentiation of meropenem induced antibacterial activity against Escherichia coli DH5alpha by measuring meropenem MIC at 200 uM after 16 to 20 hrs by CLSI broth microdilution method (reference value: <0.25 microg/ml); assay type: functional; conditions: DH5[alpha]; method in brief: as §2
[21] = Inhibition of bacterial VIM2 (27 to 266 residues) expressed in Escherichia coli Transetta (DE3) cells using FC-5 as substrate in presence of 1 uM Zn2+ by fluorescence assay; set-up: species or system Bacteria; method in brief: as §3
Bacteria [22] = experiment: Reversible inhibition of bacterial VIM2 (27 to 266 residues) expressed in Escherichia coli Transetta (DE3) cells at 0.14 uM using FC-5 as substrate up to 500 secs by jump dilution assay; method in brief: as §1

C[C@H](CS)C(=O)N1CCC[C@@H]1C(=O)O [D-CAPTOPRIL]
IC50 [1]: 4550 nM
pIC50 [1]: 5.34

C[C@H](CS)C(=O)N[C@H](Cc1ccccc1)C(=O)O
IC50 [2]: 121 nM
pIC50 [2]: 6.92
IC50 [3]: 7000 nM
pIC50 [3]: 5.16

C[C@H](CS)C(=O)N[C@H](Cc1c[nH]c2ccccc12)C(=O)O
IC50 [1]: 50 nM
pIC50 [1]: 7.26
IC50 [4]: 64800 nM
pIC50 [4]: 4.19

C[C@H](CS)C(=O)N1CCC[C@H]1C(=O)O [CAPTOPRIL]
inhibition (Bacteria [5]): Active

C[C@H](CS)C(=O)N[C@H](C(=O)O)c1ccccc1
IC50 [2]: 39 nM
pIC50 [2]: 7.41
IC50 [3]: 8770 nM
pIC50 [3]: 5.06

C[C@H](CS)C(=O)N[C@@H](Cc1ccccc1)C(=O)O
IC50 [2]: 2850 nM
pIC50 [2]: 5.55
IC50 [3]: 233000 nM
pIC50 [3]: 3.63

C[C@H](CS)C(=O)N[C@@H](C(=O)O)c1ccc(F)cc1
IC50 [2]: 55 nM
pIC50 [2]: 7.26
IC50 [3]: 5590 nM
pIC50 [3]: 5.25

C[C@H](CS)C(=O)N[C@H](C(=O)O)c1ccc(O)cc1
MIC [6]: 16 µg/mL
inhibition (Bacteria [7]): inactive
MIC [8]: 16 µg/mL
Activity (HEK-293T): Non-Toxic
IC50 [2]: 77 nM
pIC50 [2]: 7.11
MIC (Escherichia coli [9]): > 128 µg/mL
Activity (Danio rerio [10]): Non-Toxic
MIC (Escherichia coli [11]): > 128 µg/mL
MIC [12]: 8 µg/mL
fold change (FC) [13]: 2 to 4
Activity (Danio rerio [14]): Non-Toxic
MIC (Escherichia coli [15]): < 0.25 µg/mL
Activity (Danio rerio [16]): Non-Toxic
MIC (Escherichia coli [17]): < 0.25 µg/mL
Activity (Danio rerio [18]): Non-Toxic
IC50 [19]: 66 nM
MIC (Escherichia coli [20]): < 0.25 µg/mL
IC50 [3]: 24000 nM
pIC50 [3]: 4.62
IC50 [21]: 72.9 nM

C[C@H](CS)C(=O)N[C@H](Cc1ccc(O)cc1)C(=O)O
IC50 [2]: 276 nM
pIC50 [2]: 6.56
IC50 [3]: 73100 nM
pIC50 [3]: 4.14

C[C@H](CS)C(=O)N[C@@H](Cc1c[nH]c2ccccc12)C(=O)O
IC50 [1]: 1060 nM
pIC50 [1]: 5.97
IC50 [4]: 24800 nM
pIC50 [4]: 4.61

C[C@H](CS)C(=O)N[C@@H](C(=O)O)c1ccccc1
IC50 [2]: 57 nM
pIC50 [2]: 7.25
IC50 [3]: 20500 nM
pIC50 [3]: 4.69

C[C@H](CS)C(=O)N[C@@H](Cc1ccc(O)cc1)C(=O)O
IC50 [2]: 490 nM
pIC50 [2]: 6.31
IC50 [3]: 326000 nM
pIC50 [3]: 3.49

C[C@H](CS)C(=O)N[C@@H](C(=O)O)c1ccc(O)cc1
MIC [6]: 8 µg/mL
MIC [8]: 8 µg/mL
Activity (HEK-293T): 8%
IC50 [2]: 9.57 to 13.7 nM
pIC50 [2]: 7.86
MIC (Escherichia coli [9]): > 128 µg/mL
Activity (Danio rerio [10]): Non-Toxic
MIC (Escherichia coli [11]): > 128 µg/mL
MIC [12]: 4 µg/mL
fold change (FC) [13]: 2 to 4
Activity (Danio rerio [14]): Non-Toxic
MIC (Escherichia coli [15]): < 0.25 µg/mL
Activity (Danio rerio [16]): Non-Toxic
MIC (Escherichia coli [17]): < 0.25 µg/mL
inhibition (Bacteria [22]): inactive
Activity (Danio rerio [18]): Non-Toxic
IC50 [19]: 12.3 nM
MIC (Escherichia coli [20]): < 0.25 µg/mL
IC50 [3]: 3570 nM
pIC50 [3]: 5.45
IC50 [21]: 14.8 nM

C[C@H](CS)C(=O)N[C@H](C(=O)O)c1ccc(F)cc1
IC50 [2]: 121 nM
pIC50 [2]: 6.92
IC50 [3]: 11700 nM
pIC50 [3]: 4.93

— ChEMBL document CHEMBL4145490, “((S)-3-Mercapto-2-methylpropanamido)acetic acid derivatives as metallo-β-lactamase inhibitors: Synthesis, kinetic and crystallographic studies” (Eur J Med Chem, 2018)
